According to ChEMBL document CHEMBL4706666, “Targeting Cysteine Located Outside the Active Site: An Effective Strategy for Covalent ALKi Design” (J Med Chem, 2021):
pIC50: −log10 of the molar value. Calls of active or inactive are those of the source. The rule behind the calls is not given here.

Experiments:
NCI-H3122 [1] = assay: Antiproliferative activity against human NCI-H3122 cells assessed as reduction in cell viability incubated for 72 hrs by MTT assay; details: NCI-H3122, 72 h
[2] = target: T1, ALK tyrosine kinase receptor (Homo sapiens, UniProt Q9UM73); assay: Inhibition of N-terminal GST tagged human ALK cytoplasmic domain (1058 to 1620 residues) expressed in Sf21 cells by mobility shift assay
Procedure, shortened: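 Wild-type ALK, kinase substrate and ATP at Km were combined with compound in kinase buffer and incubated 10 min at room temperature. Read-out was by mobility shift, and IC50 was derived by curve fitting.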
Target sequence in this assay (Q9UM73 whole entry, the tested form may be a part): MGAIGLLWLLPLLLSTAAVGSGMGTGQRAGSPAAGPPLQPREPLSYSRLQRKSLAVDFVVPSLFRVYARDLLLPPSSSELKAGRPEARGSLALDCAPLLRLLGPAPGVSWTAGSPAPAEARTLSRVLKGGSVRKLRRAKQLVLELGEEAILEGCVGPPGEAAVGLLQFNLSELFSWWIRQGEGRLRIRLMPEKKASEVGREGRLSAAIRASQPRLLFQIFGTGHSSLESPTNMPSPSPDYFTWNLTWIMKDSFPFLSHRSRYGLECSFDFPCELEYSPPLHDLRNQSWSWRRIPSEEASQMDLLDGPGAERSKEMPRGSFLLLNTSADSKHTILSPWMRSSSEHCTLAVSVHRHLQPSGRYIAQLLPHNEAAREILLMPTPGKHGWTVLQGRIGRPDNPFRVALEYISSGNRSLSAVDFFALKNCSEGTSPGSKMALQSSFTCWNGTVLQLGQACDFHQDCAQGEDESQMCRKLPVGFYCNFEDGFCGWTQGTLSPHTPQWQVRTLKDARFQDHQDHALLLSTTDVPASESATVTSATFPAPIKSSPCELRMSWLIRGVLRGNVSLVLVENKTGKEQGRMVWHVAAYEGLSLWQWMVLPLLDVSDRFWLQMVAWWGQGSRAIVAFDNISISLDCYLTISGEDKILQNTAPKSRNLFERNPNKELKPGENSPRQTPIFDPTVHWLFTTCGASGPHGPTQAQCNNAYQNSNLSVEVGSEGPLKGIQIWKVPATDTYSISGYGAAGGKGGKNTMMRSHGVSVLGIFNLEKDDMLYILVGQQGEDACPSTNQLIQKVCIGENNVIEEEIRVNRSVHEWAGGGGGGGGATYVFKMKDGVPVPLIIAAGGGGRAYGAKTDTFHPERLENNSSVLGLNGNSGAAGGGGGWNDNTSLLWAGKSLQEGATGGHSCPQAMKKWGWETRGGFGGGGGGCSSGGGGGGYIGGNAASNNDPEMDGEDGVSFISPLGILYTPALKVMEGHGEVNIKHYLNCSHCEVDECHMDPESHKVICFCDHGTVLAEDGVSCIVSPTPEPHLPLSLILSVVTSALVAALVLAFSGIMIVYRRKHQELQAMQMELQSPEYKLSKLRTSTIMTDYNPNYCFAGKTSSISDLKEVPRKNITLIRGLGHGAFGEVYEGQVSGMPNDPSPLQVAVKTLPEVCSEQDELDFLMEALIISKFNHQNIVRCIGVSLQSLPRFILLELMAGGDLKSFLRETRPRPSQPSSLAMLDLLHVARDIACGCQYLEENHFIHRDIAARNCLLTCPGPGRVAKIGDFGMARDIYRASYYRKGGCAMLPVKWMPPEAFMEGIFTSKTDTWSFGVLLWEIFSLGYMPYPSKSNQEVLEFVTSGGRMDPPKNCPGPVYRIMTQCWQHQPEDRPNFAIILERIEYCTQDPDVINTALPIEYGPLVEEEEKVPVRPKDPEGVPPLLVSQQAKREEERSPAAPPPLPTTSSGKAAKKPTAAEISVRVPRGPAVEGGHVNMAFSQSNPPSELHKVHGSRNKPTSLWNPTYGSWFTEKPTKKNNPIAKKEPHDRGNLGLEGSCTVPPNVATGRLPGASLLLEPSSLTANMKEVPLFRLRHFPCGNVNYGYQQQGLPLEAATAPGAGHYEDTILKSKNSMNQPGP

[3] = target: T2, Receptor-type tyrosine-protein kinase FLT3 (Homo sapiens, UniProt P36888); assay: Inhibition of FLT3 (unknown origin)
T2 sequence (P36888 whole entry): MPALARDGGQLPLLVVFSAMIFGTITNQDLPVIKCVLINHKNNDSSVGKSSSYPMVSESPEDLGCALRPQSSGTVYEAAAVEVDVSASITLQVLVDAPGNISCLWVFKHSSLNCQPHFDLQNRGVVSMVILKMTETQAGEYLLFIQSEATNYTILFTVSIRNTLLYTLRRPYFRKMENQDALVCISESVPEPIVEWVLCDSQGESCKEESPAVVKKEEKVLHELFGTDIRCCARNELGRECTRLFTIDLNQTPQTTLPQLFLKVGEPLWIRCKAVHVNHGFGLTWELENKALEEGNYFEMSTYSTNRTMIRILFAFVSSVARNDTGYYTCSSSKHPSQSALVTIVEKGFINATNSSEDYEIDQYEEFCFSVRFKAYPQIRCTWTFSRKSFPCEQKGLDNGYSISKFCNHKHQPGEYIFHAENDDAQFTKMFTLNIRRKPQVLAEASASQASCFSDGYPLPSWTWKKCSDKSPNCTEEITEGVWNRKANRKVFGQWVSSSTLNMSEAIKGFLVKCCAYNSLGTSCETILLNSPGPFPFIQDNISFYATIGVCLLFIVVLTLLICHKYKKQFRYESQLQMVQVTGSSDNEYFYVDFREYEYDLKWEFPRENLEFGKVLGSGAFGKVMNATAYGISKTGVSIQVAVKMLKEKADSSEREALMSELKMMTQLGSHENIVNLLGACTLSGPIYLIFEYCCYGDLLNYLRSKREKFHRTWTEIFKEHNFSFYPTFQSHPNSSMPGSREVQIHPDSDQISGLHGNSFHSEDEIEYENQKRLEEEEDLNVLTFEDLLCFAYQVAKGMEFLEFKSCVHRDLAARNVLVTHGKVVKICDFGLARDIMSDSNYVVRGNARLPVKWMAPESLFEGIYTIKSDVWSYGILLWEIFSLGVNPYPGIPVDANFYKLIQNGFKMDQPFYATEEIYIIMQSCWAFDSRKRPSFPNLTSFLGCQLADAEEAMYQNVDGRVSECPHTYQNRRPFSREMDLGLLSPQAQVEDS

[4] = target: Fibroblast growth factor receptor 2 (Homo sapiens, UniProt P21802); assay: Inhibition of FGFR2 (unknown origin)
Chain of Fibroblast growth factor receptor 2 (P21802 whole entry): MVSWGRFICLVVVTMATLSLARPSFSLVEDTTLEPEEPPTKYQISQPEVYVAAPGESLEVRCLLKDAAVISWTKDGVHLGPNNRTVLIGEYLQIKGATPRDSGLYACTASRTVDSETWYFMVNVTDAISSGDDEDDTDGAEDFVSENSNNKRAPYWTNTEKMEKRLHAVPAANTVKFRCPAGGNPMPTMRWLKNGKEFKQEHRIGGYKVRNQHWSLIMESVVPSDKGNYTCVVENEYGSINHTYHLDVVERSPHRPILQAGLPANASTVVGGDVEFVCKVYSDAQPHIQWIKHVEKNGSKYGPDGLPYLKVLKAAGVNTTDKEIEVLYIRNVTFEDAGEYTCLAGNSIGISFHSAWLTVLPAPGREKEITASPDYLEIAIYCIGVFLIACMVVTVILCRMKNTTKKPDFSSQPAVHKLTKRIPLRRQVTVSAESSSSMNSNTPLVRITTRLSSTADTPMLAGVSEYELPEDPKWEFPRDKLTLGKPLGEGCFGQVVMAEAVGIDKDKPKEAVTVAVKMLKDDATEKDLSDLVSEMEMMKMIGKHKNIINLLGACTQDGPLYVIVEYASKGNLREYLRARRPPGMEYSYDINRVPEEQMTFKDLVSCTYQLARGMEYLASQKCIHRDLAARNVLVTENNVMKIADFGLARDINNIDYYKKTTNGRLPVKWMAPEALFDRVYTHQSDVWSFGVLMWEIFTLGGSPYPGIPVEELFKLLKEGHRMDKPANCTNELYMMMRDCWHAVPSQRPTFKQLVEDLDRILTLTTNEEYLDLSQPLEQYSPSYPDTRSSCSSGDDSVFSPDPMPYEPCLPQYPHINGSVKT

[5] = Binding affinity to L-cysteine assessed as molecular mass incubated for 8 hrs by LC-MS analysis
Procedure, shortened: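 L-cysteine incubated in water with a 5-fold molar excess of compound (or DMSO) for 8 h at 4 °C; reaction mixtures analysed by LC–MS on an ion trap mass spectrometer to detect adduct mass.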

[6] = target: T1, ALK tyrosine kinase receptor; assay: Inhibition of ALK phosphorylation in human NCI-H3122 cells at 10 to 500 nM incubated for 24 hrs by western blot analysis; type: cell-based; details: dose 10-500 nM
Procedure, shortened: (§1)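 H3122 cells were exposed for 24 h at 37 °C to 0, 10, 50, 200 or 500 nM, then lysed in RIPA buffer with protease/phosphatase inhibitors and 1 mM PMSF. Protein was BCA-normalized and run on SDS−PAGE to PVDF. Primary antibodies were applied overnight at 4 °C in 5% BSA/TBST, then HRP secondary (1/5000, 1 h). Detection was by chemiluminescence.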
Target sequence in this assay (Q9UM73 19-1620 limits assumed): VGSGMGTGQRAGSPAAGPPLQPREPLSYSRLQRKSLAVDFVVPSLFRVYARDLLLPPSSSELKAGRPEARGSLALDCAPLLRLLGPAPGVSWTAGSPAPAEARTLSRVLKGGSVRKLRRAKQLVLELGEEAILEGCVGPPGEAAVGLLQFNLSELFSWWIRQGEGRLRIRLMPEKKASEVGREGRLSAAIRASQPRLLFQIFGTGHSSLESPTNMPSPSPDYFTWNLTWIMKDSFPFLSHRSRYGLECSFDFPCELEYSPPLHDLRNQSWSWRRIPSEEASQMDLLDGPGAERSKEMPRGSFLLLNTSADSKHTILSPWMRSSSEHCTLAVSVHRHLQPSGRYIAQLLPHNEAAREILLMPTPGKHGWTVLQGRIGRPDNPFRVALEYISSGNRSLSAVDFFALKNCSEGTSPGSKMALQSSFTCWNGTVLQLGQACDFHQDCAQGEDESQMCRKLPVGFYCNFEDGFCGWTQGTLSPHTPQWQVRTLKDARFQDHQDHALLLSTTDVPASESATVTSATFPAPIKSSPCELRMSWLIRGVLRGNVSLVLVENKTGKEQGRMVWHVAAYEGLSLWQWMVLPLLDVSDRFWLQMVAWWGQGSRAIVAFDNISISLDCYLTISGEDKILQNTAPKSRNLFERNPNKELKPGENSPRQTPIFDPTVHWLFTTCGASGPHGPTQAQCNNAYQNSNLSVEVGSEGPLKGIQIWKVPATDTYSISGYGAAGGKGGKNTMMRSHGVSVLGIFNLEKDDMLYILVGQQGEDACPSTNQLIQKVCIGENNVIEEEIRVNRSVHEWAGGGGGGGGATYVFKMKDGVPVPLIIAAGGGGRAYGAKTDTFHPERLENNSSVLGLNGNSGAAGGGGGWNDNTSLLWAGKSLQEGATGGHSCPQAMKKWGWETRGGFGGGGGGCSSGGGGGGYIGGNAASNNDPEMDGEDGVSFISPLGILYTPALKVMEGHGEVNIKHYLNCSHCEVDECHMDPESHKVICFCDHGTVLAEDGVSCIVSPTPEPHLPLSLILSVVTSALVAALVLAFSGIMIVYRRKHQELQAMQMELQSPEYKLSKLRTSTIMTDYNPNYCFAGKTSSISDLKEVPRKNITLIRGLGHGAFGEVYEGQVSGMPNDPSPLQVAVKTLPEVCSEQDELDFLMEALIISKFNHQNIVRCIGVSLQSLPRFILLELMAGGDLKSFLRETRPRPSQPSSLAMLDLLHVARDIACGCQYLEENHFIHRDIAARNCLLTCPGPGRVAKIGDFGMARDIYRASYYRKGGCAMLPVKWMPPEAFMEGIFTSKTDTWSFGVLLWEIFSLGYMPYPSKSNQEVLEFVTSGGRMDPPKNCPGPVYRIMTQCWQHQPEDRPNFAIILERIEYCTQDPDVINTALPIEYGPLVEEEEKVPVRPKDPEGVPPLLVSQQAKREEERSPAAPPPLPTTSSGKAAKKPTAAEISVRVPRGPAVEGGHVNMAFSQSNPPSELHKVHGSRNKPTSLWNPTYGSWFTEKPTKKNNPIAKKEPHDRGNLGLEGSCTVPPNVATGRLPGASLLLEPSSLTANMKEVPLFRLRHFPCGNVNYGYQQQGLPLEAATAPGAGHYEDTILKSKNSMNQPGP

[7] = target: T1, ALK tyrosine kinase receptor; assay: Inhibition of ALK in human NCI-H3122 cells assessed as decrease in phosphorylation of AKT at 10 to 500 nM incubated for 24 hrs by western blot analysis; type: cell-based; details: dose 10-500 nM; procedure, shortened: as §1
Target sequence in this assay (Q9UM73 19-1620 limits assumed): as above

[8] = target: T1, ALK tyrosine kinase receptor; assay: Inhibition of ALK in human NCI-H3122 cells assessed as decrease in STAT3 expression levels at 10 to 500 nM incubated for 24 hrs by western blot analysis; type: cell-based; details: dose 10-500 nM; procedure, shortened: as §1
Target sequence in this assay (Q9UM73 19-1620 limits assumed): as above

[9] = target: T1, ALK tyrosine kinase receptor; assay: Inhibition of ALK in human NCI-H3122 cells assessed as downregulation of AKT expression levels at 10 to 500 nM incubated for 24 hrs by western blot analysis; type: cell-based; details: dose 10-500 nM; procedure, shortened: as §1
Target sequence in this assay (Q9UM73 19-1620 limits assumed): as above

[10] = target: T1, ALK tyrosine kinase receptor; assay: Inhibition of ALK in human NCI-H3122 cells assessed as downregulation of STAT3 phosphorylation levels at 10 to 500 nM incubated for 24 hrs by western blot analysis; type: cell-based; details: dose 10-500 nM; procedure, shortened: as §1
Target sequence in this assay (Q9UM73 19-1620 limits assumed): as above

[11] = Clearance in Sprague-Dawley rat at 1 mg/kg, iv measured upto 24 hrs by LC-MS/MS analysis; type: ADME, organism-based; details: in vivo
Procedure, shortened: (§2)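 Male SD rats (200−220 g, n = 3 per group) received 1 mg/kg iv in 5% DMA/10% Solutol HS 15/85% saline, or 10 mg/kg orally in 0.5% CMC-Na. Jugular-vein blood was drawn to 24 h, and plasma was kept at −80 °C. Plasma levels were quantified by LC−MS/MS (LLOQ 1 ng/mL), and parameters were derived by noncompartmental analysis.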

[12] = Volume of distribution at steady state in Sprague-Dawley rat at 1 mg/kg, iv measured upto 24 hrs by LC-MS/MS analysis; type: ADME, organism-based; details: in vivo, read-out: Vdss; procedure, shortened: as §2
[13] = Tmax in Sprague-Dawley rat at […] measured upto 24 hrs by LC-MS/MS analysis; type: ADME, organism-based; details: in vivo
[14] = Cmax in Sprague-Dawley rat at […] measured upto 24 hrs by LC-MS/MS analysis; type: ADME, organism-based; set-up: route intravenous, dose 1 mg/kg, time <=24; details: in vivo
[15] = AUC (0 to infinity) in Sprague-Dawley rat at 10 mg/kg, po measured upto 24 hrs by LC-MS/MS analysis; type: ADME, organism-based; set-up: route oral, dose 10 mg/kg, time <=24; details: in vivo; procedure, shortened: as §2
[16] = Half life in Sprague-Dawley rat at 10 mg/kg, po measured upto 24 hrs by LC-MS/MS analysis; type: ADME, organism-based; details: in vivo; procedure, shortened: as §2
[17] = Oral bioavailability in Sprague-Dawley rat at 10 mg/kg measured upto 24 hrs by LC-MS/MS analysis; type: ADME, organism-based; details: in vivo; procedure, shortened: as §2
NCI-H3122 [18] = assay: Antitumor activity against human NCI-H3122 cells xenografted in Balb/c nude mouse assessed as tumor growth inhibition administered orally and measured every 3 days for 15 days by vernier caliper method; type: functional, cell-based; details: time 15.0 day
Procedure, shortened: (§3)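 Female BALB/c nude mice, 6−7 weeks old and 18−22 g, were implanted sc with 5 × 10⁶ exponential-phase H3122 cells in 0.1 mL serum- and antibiotic-free medium. At 150−200 mm³ they were randomized (6 per group) and dosed orally once daily at 10, 20 or 50 mg/kg in 10% NMP/90% PEG300, with a vehicle group. Body weight and caliper tumor volume (a × b²/2) were recorded every 3 days. TGI versus vehicle was determined after 15 days.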

NCI-H3122 [19] = assay: Antitumor activity against human NCI-H3122 cells xenografted in Balb/c nude mouse assessed as tumor growth inhibition at 10 mg/kg/day, po and measured 15 days post treatment by vernier caliper method relative to control; type: functional; details: 360 h, time 15 day, read-out: TGI; procedure, shortened: as §3
NCI-H3122 [20] = assay: Antitumor activity against human NCI-H3122 cells xenografted in Balb/c nude mouse assessed as tumor growth inhibition at 20 mg/kg/day, po and measured 15 days post treatment by vernier caliper method relative to control; type: functional; details: 360 h, time 15 day, read-out: TGI; procedure, shortened: as §3
NCI-H3122 [21] = assay: Antitumor activity against human NCI-H3122 cells xenografted in Balb/c nude mouse assessed as tumor growth inhibition at 50 mg/kg/day, po and measured 15 days post treatment by vernier caliper method relative to control; type: functional; details: 360 h, time 15 day, read-out: TGI; procedure, shortened: as §3
[22] = Toxicity in Balb/c mouse xenografted with human NCI-H3122 cells assessed as change in body weight at 10 to 50 mg/kg/day, po and measured every 3 days for 15 days; type: organism-based; details: in vivo, 360 h, dose 10-50 mg/kg/day, time 15 day; procedure, shortened: as §3
[23] = target: T1, ALK tyrosine kinase receptor; assay: Inhibition of N-terminal GST tagged human ALK cytoplasmic domain (1058 to 1620 residues) expressed in Sf21 cells at 20 nM incubated for 10 mins by mobility shift assay
Target sequence in this assay (Q9UM73 19-1620 limits assumed): as above

[24] = target: T1, ALK tyrosine kinase receptor; assay: Inhibition of N-terminal GST tagged human ALK cytoplasmic domain (1058 to 1620 residues) expressed in Sf21 cells at 200 nM incubated for 10 mins by mobility shift assay
L02 = assay: Antiproliferative activity against human L02 cells assessed as reduction in cell viability at 5 uM incubated for 72 hrs by MTT assay relative to Ceritinib; type: cell-based; details: l02, 72 h
Procedure, shortened: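 Normal human liver LO2 cells were grown at 37 °C, 5% CO₂ with 10% FBS and seeded at 2−5 × 10³ per well for 24 h. Compound was added at 5 μM for 72 h, followed by MTT for 1−4 h and absorbance read at 450 nm. Inhibition rate was taken from OD.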

[25] = system: ALK tyrosine kinase receptor (Homo sapiens), Q9UM73 [L1196M]; details: Sf21, dose 200.0 nM, time 10.0 min
Chain of ALK tyrosine kinase receptor (Homo sapiens), Q9UM73 [L1196M] (Q9UM73 whole entry L1196M, looked up, the tested form may be a part): as the sequence (Q9UM73 whole entry, the tested form may be a part) above, with L1196M counted along it

[26] = target: T1, ALK tyrosine kinase receptor; assay: Covalent inhibition of N-terminal GST tagged human ALK cytoplasmic domain (1058 to 1620 residues) expressed in Sf21 cells in presence of high ATP levels
Target sequence in this assay (Q9UM73 whole entry, the tested form may be a part): as the sequence (Q9UM73 whole entry, the tested form may be a part) above

C=CC(=O)NCCOCCNC(=O)CCN1CCC(c2cc(OC(C)C)c(Nc3ncc(Cl)c(Nc4ccccc4S(=O)(=O)C(C)C)n3)cc2C)CC1
pIC50 (NCI-H3122 [1]): 6.82
pIC50 [2]: 9.30
pIC50 [3]: 6.06
pIC50 [4]: < 6.00
Activity [5]: 891 Da
inhibition [6]: Active
inhibition [7]: Active
inhibition [8]: Active
inhibition [9]: Active
inhibition [10]: Active
clearance [11]: 17 mL/min/kg
Vd [12]: 2.81 L/kg
Tmax [13]: 2.67 h
Cmax [14]: 157 ng/mL
AUC(0-inf) [15]: 859 ng·h/mL
half-life [16]: 2.89 h
bioavailability [17]: 12.1%
TGI (NCI-H3122 [18]): Dose-dependent effect
inhibition in vivo at 10 mg/kg/day (NCI-H3122 [19]): 39.7%
inhibition in vivo at 20 mg/kg/day (NCI-H3122 [20]): 49.7%
inhibition in vivo at 50 mg/kg/day (NCI-H3122 [21]): 62%
Activity [22]: Non-Toxic
inhibition [23]: Active
inhibition [24]: Active
Activity (L02): Non-Toxic
inhibition [25]: Active
pIC50 [26]: 8.85

C=CC(=O)NCCCCCCCCNC(=O)CCN1CCC(c2cc(OC(C)C)c(Nc3ncc(Cl)c(Nc4ccccc4S(=O)(=O)C(C)C)n3)cc2C)CC1
pIC50 (NCI-H3122 [1]): 6.14
inhibition [23]: Active
inhibition [24]: Active
Activity (L02): Non-Toxic

C=CC(=O)NCCCCCCNC(=O)CCN1CCC(c2cc(OC(C)C)c(Nc3ncc(Cl)c(Nc4ccccc4S(=O)(=O)C(C)C)n3)cc2C)CC1
pIC50 (NCI-H3122 [1]): 6.12
inhibition [23]: Active
inhibition [24]: Active
Activity (L02): Non-Toxic

C=CC(=O)NCCCNC(=O)CCN1CCC(c2cc(OC(C)C)c(Nc3ncc(Cl)c(Nc4ccccc4S(=O)(=O)C(C)C)n3)cc2C)CC1
pIC50 (NCI-H3122 [1]): 5.94
inhibition [23]: Active
inhibition [24]: Active
Activity (L02): Non-Toxic

Cc1cc(Nc2ncc(Cl)c(Nc3ccccc3S(=O)(=O)C(C)C)n2)c(OC(C)C)cc1C1CCNCC1 [CERITINIB]
pIC50 (NCI-H3122 [1]): 5.96
inhibition in vivo at 20 mg/kg/day (NCI-H3122 [20]): 34%
inhibition [25]: Active

CCC(=O)NCCOCCNC(=O)CCN1CCC(c2cc(OC(C)C)c(Nc3ncc(Cl)c(Nc4ccccc4S(=O)(=O)C(C)C)n3)cc2C)CC1
pIC50 [2]: 7.88

C=CC(=O)NCCCCNC(=O)CCN1CCC(c2cc(OC(C)C)c(Nc3ncc(Cl)c(Nc4ccccc4S(=O)(=O)C(C)C)n3)cc2C)CC1
inhibition [23]: Active
inhibition [24]: Active

C=CC(=O)NCCOCCOCCNC(=O)CCN1CCC(c2cc(OC(C)C)c(Nc3ncc(Cl)c(Nc4ccccc4S(=O)(=O)C(C)C)n3)cc2C)CC1
inhibition [23]: Active
inhibition [24]: Active

C=CC(=O)NCCOCCOCCOCCNC(=O)CCN1CCC(c2cc(OC(C)C)c(Nc3ncc(Cl)c(Nc4ccccc4S(=O)(=O)C(C)C)n3)cc2C)CC1
pIC50 (NCI-H3122 [1]): 6.21
inhibition [23]: Active
inhibition [24]: Active
Activity (L02): Non-Toxic
